# From ChEMBL document CHEMBL1137942, “Design, synthesis, and biological activity of novel, potent, and selective (benzoylaminomethyl)thiophene sulfonamide inhibitors of c-Jun-N-terminal kinase” (J Med Chem, 2004)
# Key:
# SCG [1] = assay: Cell activity of JNK inhibitors in neuronal apoptosis assay in SCG cells, percentage rescued neurons at 3 uM compound concentration after 48 hours; format: functional, Rattus norvegicus
# How it was run: (§1)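 They were cultured in Leibowitz medium with 5% rat serum, 0.75 µg/mL NGF 7S and arabinosine C 10^-5 M. On day 4, medium was switched to 10 µg/mL anti-NGF antibody without NGF or AraC, with inhibitor in 1% DMSO. After 24 h, cells were refed initial medium minus AraC. After another 24 h, viability was read by MTT (0.5 mg/mL, 30 min, 37 °C), OD 590 nm.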
# [2] = target: Serine/threonine-protein kinase Chk1 (Homo sapiens) (UniProt O14757); assay: Percentage activity of human CHK1 in the presence of 10 uM of compound and 10 uM of ATP in comparison with control
# [3] = target: Protein kinase C iota type (Homo sapiens) (UniProt P41743); assay: Percentage activity of human PKC iota in the presence of 10 uM of compound and 10 uM of ATP in comparison with control
# [4] = target: Mitogen-activated protein kinase 9 (Homo sapiens, UniProt P45984); assay: Inhibition of human JNK2
# Chain of Mitogen-activated protein kinase 9 (P45984 whole entry): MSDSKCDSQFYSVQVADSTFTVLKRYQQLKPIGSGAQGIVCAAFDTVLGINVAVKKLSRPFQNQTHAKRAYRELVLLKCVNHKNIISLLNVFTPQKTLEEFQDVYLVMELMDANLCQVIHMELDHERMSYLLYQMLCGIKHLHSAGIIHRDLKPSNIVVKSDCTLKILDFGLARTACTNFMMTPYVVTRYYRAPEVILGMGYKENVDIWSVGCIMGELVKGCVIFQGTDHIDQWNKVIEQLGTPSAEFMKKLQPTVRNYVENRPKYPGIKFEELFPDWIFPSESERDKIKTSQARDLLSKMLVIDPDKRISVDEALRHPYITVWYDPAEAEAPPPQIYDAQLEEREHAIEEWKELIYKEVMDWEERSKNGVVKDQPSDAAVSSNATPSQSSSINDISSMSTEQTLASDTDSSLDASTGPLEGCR
# How it was run: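 Radiometric SPA kinase assay: 0.5 µg recombinant preactivated GST-JNK2, 1 µg biotinylated GST-c-Jun, and 2 µM [33P]γ-ATP (2 nCi/µL). Buffer was 50 mM Tris-HCl pH 8.0, 10 mM MgCl2, 1 mM DTT and 100 µM NaVO4, with or without inhibitor, 120 min at rt. Stopped with streptavidin SPA beads, 5 mM EDTA, 0.1% Triton X-100 and 50 µM ATP in PBS; 60 min. Beads were centrifuged, washed, and counted by scintillation.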
# [5] = target: Cyclin-dependent kinase 2/cyclin A (Homo sapiens) (UniProt P24941+P20248+P78396); assay: Percentage activity of human CDK2 (with cyclin A) in the presence of 10 uM of compound and 10 uM of ATP in comparison with control; format: protein-complex assay
# [6] = target: Rho-associated protein kinase 2 (Homo sapiens) (UniProt O75116); assay: Percentage activity of human ROCK-II in the presence of 10 uM of compound and 10 uM of ATP in comparison with control
# [7] = target: Mitogen-activated protein kinase 14 (Homo sapiens) (UniProt Q16539); assay: Percentage activity of human SAPK2a in the presence of 10 uM of compound and 10 uM of ATP in comparison with control
# [8] = target: RAC-beta serine/threonine-protein kinase (Homo sapiens) (UniProt P31751); assay: Percentage activity of human PKB beta in the presence of 10uM of compound and 10uM of ATP in comparison with control
# [9] = target: Platelet-derived growth factor receptor (Homo sapiens) (UniProt P09619+P16234); assay: Percentage activity of human PDGFR alpha in the presence of 10 uM of compound and 10 uM of ATP in comparison with control; format: protein-complex assay
# [10] = target: Protein kinase C gamma type (Homo sapiens) (UniProt P05129); assay: Percentage activity of human PKC gamma in the presence of 10 uM of compound and 10 uM of ATP in comparison with control
# [11] = target: Insulin-like growth factor 1 receptor (Homo sapiens) (UniProt P08069); assay: Percentage activity of human IGF-1R in the presence of 10 uM of compound and 10 uM of ATP in comparison with control
# [12] = target: Dual specificity mitogen-activated protein kinase kinase 1 (Homo sapiens) (UniProt Q02750); assay: Percentage activity of human MEK1 in the presence of 10 uM of compound and 10 uM of ATP in comparison with control
# [13] = target: Insulin receptor (Homo sapiens) (UniProt P06213); assay: Percentage activity of human IR in the presence of 10 uM of compound and 10 uM of ATP in comparison with control
# Chain of Insulin receptor (Homo sapiens) (P06213 28-758 limits assumed): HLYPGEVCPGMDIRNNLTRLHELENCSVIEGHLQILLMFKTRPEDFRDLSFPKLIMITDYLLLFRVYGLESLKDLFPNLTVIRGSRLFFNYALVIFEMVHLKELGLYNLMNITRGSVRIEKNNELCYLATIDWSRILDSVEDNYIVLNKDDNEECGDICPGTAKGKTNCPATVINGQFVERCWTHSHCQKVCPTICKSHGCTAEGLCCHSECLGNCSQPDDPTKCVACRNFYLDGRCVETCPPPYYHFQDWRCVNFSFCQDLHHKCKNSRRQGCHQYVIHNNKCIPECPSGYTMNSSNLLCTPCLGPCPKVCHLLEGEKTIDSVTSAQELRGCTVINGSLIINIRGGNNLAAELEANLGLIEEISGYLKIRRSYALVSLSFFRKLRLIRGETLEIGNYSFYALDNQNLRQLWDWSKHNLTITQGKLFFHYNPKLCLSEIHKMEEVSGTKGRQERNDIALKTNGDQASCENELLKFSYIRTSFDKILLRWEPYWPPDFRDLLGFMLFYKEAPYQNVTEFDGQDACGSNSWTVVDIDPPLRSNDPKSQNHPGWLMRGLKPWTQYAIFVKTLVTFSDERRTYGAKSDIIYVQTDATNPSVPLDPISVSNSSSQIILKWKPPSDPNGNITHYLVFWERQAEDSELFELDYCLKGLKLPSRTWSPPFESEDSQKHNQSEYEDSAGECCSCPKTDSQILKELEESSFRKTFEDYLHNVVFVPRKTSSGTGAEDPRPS
# Chain of Insulin receptor (Homo sapiens) (P06213 763-1382 limits assumed): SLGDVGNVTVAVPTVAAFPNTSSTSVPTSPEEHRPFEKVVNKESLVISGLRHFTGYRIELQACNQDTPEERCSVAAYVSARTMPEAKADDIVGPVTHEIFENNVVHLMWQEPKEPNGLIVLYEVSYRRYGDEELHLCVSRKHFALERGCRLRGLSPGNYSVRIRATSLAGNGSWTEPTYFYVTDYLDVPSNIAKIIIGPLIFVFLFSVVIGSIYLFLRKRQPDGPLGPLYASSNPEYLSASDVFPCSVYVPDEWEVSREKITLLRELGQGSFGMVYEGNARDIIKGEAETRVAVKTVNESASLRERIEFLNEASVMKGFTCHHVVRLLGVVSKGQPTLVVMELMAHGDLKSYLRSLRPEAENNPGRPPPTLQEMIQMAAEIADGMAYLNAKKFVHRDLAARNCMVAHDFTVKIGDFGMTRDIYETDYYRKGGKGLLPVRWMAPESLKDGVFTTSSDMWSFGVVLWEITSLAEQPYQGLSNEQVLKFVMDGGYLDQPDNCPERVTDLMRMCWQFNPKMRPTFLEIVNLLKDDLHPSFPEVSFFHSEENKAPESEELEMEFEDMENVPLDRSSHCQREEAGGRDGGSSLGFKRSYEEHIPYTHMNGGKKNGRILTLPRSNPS
# [14] = target: Tyrosine-protein kinase SYK (Homo sapiens) (UniProt P43405); assay: Percentage activity of human Syk in the presence of 10 uM of compound and 10 uM of ATP in comparison with control
# [15] = target: MAP kinase-activated protein kinase 5 (Homo sapiens) (UniProt Q8IW41); assay: Percentage activity of human PRAK in the presence of 10 uM of compound and 10 uM of ATP in comparison with control
# [16] = target: Mitogen-activated protein kinase 1 (Homo sapiens) (UniProt P28482); assay: Percentage activity of human MAPK2 in the presence of 10 uM of compound and 10 uM of ATP in comparison with control
# Chain of Mitogen-activated protein kinase 1 (Homo sapiens) (P28482 whole entry): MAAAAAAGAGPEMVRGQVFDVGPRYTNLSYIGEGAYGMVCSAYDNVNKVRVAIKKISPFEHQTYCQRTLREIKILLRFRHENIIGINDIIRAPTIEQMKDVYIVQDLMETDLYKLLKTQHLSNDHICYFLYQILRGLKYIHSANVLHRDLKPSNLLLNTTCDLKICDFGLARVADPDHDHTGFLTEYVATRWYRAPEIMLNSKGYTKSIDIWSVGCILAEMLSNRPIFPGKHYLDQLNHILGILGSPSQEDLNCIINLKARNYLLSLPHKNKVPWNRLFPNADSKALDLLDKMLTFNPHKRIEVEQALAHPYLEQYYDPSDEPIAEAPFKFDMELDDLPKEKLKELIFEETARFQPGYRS
# SCG [17] = assay: Cell activity of JNK inhibitors in neuronal apoptosis assay in SCG cells, percentage rescued neurons at 1uM compound concentration after 48 hours; format: functional, Rattus norvegicus; how it was run: as §1
# [18] = target: Mitogen-activated protein kinase 11 (Homo sapiens) (UniProt Q15759); assay: Percentage activity of human SAPK2b in the presence of 10 uM of compound and 10 uM of ATP in comparison with control
# Chain of Mitogen-activated protein kinase 11 (Homo sapiens) (Q15759 whole entry): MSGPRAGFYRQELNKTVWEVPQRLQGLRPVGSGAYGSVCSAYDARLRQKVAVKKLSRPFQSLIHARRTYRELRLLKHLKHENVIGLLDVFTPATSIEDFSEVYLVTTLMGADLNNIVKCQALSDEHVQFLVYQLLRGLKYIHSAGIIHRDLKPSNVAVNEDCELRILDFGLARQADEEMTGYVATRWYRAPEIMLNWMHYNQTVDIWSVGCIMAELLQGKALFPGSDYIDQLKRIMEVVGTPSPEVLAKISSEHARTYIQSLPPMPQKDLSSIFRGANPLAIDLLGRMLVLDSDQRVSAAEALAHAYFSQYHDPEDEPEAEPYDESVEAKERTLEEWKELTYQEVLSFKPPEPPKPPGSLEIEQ
# [19] = target: CDK3/cyclin E (Homo sapiens) (UniProt P24864+O96020+Q00526); assay: Percentage activity of human CDK3 (with cyclin E) in the presence of 10 uM of compound and 10 uM of ATP in comparison with control; format: protein-complex assay
# Chain of CDK3/cyclin E (Homo sapiens) (O96020 whole entry, looked up): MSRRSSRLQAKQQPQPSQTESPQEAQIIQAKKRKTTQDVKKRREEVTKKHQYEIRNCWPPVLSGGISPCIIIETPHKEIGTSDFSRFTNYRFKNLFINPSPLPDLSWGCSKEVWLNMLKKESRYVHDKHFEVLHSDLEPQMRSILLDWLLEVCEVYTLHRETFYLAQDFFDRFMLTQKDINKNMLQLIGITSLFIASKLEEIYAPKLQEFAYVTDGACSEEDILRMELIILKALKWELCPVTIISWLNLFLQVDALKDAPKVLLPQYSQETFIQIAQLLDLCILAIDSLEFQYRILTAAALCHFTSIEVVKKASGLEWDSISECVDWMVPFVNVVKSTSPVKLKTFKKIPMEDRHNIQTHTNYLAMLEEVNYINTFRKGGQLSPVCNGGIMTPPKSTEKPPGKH
# Chain of CDK3/cyclin E (Homo sapiens) (P24864 whole entry, looked up): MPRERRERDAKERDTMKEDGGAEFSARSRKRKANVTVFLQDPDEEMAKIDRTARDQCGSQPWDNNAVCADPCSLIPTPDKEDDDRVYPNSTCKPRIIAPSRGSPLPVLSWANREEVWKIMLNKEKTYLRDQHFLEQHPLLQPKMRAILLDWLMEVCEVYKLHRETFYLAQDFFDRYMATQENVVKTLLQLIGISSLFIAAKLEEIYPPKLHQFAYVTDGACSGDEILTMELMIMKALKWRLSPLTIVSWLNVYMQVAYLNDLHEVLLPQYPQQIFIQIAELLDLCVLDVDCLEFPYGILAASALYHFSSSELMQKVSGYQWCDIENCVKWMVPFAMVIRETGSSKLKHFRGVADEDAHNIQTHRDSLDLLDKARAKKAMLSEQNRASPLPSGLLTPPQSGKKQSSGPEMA
# Chain of CDK3/cyclin E (Homo sapiens) (Q00526 whole entry, looked up): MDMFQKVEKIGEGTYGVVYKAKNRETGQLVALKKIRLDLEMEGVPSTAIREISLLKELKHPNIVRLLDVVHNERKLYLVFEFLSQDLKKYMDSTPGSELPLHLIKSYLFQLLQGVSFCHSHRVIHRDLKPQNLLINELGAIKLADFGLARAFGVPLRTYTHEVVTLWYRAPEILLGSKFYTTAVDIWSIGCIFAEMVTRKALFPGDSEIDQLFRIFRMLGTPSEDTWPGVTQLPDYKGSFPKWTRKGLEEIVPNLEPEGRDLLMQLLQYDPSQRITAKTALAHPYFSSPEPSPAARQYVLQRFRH
# SCG [20] = assay: Cell activity of JNK inhibitors in neuronal apoptosis assay in SCG cells, percentage rescued neurons at 10 uM compound concentration after 24 hours; format: functional, Rattus norvegicus
# [21] = target: Ribosomal protein S6 kinase (P70S6K) (Homo sapiens) (UniProt Q9UBS0+P23443); assay: Percentage activity of human p70S6K in the presence of 10 uM of compound and 10 uM of ATP in comparison with control; format: protein-complex assay
# [22] = target: Protein kinase C theta type (Homo sapiens) (UniProt Q04759); assay: Percentage activity of human PKC theta in the presence of 10 uM of compound and 10 uM of ATP in comparison with control
# [23] = target: Tyrosine-protein kinase ABL1 (Mus musculus) (UniProt P00520); assay: Percentage activity of mouse Abl in the presence of 10 uM of compound and 10 uM of ATP in comparison with control
# [24] = target: Protein kinase C eta type (Homo sapiens) (UniProt P24723); assay: Percentage activity of human PKC eta in the presence of 10 uM of compound and 10 uM of ATP in comparison with control
# Chain of Protein kinase C eta type (Homo sapiens) (P24723 whole entry): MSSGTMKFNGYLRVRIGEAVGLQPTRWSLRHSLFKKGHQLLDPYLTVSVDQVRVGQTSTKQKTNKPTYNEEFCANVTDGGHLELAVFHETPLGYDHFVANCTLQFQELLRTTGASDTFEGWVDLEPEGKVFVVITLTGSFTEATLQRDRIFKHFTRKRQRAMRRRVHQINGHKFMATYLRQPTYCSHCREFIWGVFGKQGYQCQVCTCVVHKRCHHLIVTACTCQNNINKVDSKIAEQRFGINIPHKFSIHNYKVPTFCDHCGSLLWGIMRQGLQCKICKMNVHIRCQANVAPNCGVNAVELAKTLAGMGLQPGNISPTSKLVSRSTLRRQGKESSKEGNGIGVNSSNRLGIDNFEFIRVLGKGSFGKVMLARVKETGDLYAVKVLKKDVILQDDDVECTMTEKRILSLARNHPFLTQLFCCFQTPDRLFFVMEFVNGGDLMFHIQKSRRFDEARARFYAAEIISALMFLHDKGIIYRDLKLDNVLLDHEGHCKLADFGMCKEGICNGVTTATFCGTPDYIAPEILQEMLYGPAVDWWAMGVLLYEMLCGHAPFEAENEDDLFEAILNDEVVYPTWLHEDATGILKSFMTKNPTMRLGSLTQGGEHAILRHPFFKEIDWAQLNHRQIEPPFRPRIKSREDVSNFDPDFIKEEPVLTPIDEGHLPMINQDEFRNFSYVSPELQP
# [25] = target: Protein kinase C alpha type (Homo sapiens) (UniProt P17252); assay: Percentage activity of human PKC alpha -His in the presence of 10 uM of compound and 10 uM of ATP in comparison with control
# [26] = target: Serine/threonine-protein kinase PAK 2 (Homo sapiens) (UniProt Q13177); assay: Percentage activity of human PAK2 in the presence of 10 uM of compound and 10 uM of ATP in comparison with control
structure (smiles),measurement,setting,value
O=C(NCc1ccc(S(=O)(=O)N2CCC(n3nnc4ccccc43)CC2)s1)c1ccc(Cl)cc1,Rescued neurons,SCG [1],25.2%
same,Activity,[2],130%
same,Activity,[3],99%
same,IC50,[4],650 nM
same,Activity,[5],99%
same,Activity,[6],101%
same,Activity,[7],77%
same,Activity,[8],118%
same,Activity,[9],103%
same,Activity,[10],79%
same,Activity,[11],108%
same,Activity,[12],98%
same,Activity,[13],103%
same,Activity,[14],75%
same,Activity,[15],74%
same,Activity,[16],106%
same,Rescued neurons,SCG [17],2.2%
same,Activity,[18],100%
same,Activity,[19],97%
same,Rescued neurons,SCG [20],27.3%
same,Activity,[21],77%
same,Activity,[22],113%
same,Activity,[23],80%
same,Activity,[24],100%
same,Activity,[25],101%
same,Activity,[26],88%
